High-throughput results deposited in PubChem BioAssay by several laboratories.
A selection: hits, their analogues and other compounds. The true share with any hit is near 2.8%.
Rtt109 HAT inh: inhibitors of Candida albicans Rtt109/Vps75 histone acetyltransferase | AID 540336 | hit rate 0.16% among 330,000 | purified Rtt109/Vps75, ThioGlo CoA-SH fluorescence, 4 h | inhibition, % at 34.9 µM | Q5AAJ8;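 active = inhibition of at least 50% in every replicate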
GASC-1 inh: blocks human GASC-1 demethylase activity; Q9H3R0; GST-JMJD2C(1-420) H3K9me3 demethylation, DELFIA europium; inhibition, % at 2.35 µM; hit rate 0.069% among 330,000;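 active = more than half of a compound's replicate wells show inhibition beyond 50%, single wells judged on their own value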;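 note: signal counts dimethyl H3K9 product captured on neutravidin plate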
Target sequence (Q9H3R0 1-420 limits assumed): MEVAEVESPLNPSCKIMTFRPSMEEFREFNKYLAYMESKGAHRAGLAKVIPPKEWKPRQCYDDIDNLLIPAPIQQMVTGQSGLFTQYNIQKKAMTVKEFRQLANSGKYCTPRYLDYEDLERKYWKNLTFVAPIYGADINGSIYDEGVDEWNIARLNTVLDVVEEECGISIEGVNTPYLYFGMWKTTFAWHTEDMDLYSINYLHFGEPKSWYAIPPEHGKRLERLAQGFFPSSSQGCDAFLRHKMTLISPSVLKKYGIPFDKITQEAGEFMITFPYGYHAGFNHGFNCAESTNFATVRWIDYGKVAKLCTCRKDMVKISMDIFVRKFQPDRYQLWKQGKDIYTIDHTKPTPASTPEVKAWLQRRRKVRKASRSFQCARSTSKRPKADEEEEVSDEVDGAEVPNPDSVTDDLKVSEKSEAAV
NR3A LBD binder: modulators (binders) of human NR3A ligand-binding domain. NR3A LBD differential scanning fluorimetry, Tm shift; 0% = protein alone, 100% = glycine-bound protein. Tm shift relative to glycine control, % at 25 µM. hit rate 2.5% among 340,000. AID 1259313;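 active = melting temperature shift of at least 10% of the positive control shift, at one fixed dose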
T cell HTS: modulates CD8 T cell binding to vesicles. 2C CD8+ T cell-vesicle binding, flow cytometry; active compounds read low. response (vesicle binding), % at 7 µM. hit rate 0.068% among 330,000. AID 2052;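 active = response, share of CD8 T cells binding vesicles, and their 90th percentile fluorescence all below set limits, cut at about 80% in these data, passing the limit was not always enough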;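 note: values below 100% mean blocked vesicle binding to the CD8+ T cells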
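Material: murine 2C transgenic CD8+ T lymphocytes / Also added: QL9-peptide-loaded Drosophila micro-vesicles bearing Ld, ICAM-1 and B7-1 / Schedule: binding step 1.5 h, 37 °C, antibody labelling 20 min, ice / Signal: flow cytometry, PE anti-B7-1 (FL2) versus Alexa647 anti-CD8 (FL8), PFA-fixed / Evaluation: percent CD8+ FL2 mean versus row control / Benchmarks: naked versus QL9-loaded vesicles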
Large screens that a line does not name were inactive.

Cn1c(CC(=O)Nc2ccccc2F)nnc1SCC(=O)NC1CCCCC1	none
O=C(Nc1ccccc1)Nc1snnc1C(=O)Nc1cccc(O)c1	NR3A LBD binder 24.3 (no result: T cell HTS)
O=C(O)CC(Cc1ccc(Cl)cc1)C(=O)Nc1cc(Cl)ccc1Cl (stereo not given)	none
CCCC(O)(CCC)C(=O)NN1CCCCC1	NR3A LBD binder 27
NS(=O)(=O)c1cccc(NC(=O)COC(=O)c2cc(-c3ccc(Cl)cc3)nc3ccccc23)c1	NR3A LBD binder 34
O=C(C1CCOCC1)N1CCCC(N2CCN(c3cccc(Cl)c3)CC2)C1 (stereo not given)	none
O=C(Nc1nc2ccc3ccccc3c2s1)c1ccc(N2CCCCC2)c([N+](=O)[O-])c1	NR3A LBD binder 19.4
Cc1ccc(NC(=O)C(=O)Nc2ccccn2)cc1	none
Cc1cccc(C)c1NC(=O)CSc1nnc(-c2cnccn2)n1C	none
Cc1ccc2nc(N(CCCN(C)C)C(=O)c3ccc4c(c3)CCCC4)sc2c1	Rtt109 HAT inh 63
COc1cccc(-c2cc(C(=O)Nc3cccc(O)c3)no2)c1	NR3A LBD binder 24
Cc1ccc(C(=O)N2CCOCC2)cc1S(=O)(=O)N1CCCC1	NR3A LBD binder 11
O=C(OCc1nnc(-c2ccccc2)o1)C1CCN(C(=O)c2ccc(Cl)cc2)CC1	none (no result: GASC-1 inh, T cell HTS)
COc1ccc(S(=O)(=O)Nc2ccccc2-c2nnn(CC(=O)Nc3ccccc3OC)n2)cc1	none
O=C(CN1C(=O)S/C(=C\c2ccc(F)cc2)C1=O)Nc1cccc(S(=O)(=O)NCc2ccco2)c1	NR3A LBD binder 11.4
CC1(CCc2ccc3c(c2)OCO3)NCCc2c1[nH]c1ccccc21 (stereo not given)	none
CCCC1S/C(=N/N=C/c2ccc(OC)cc2)N(Cc2ccc(OC)cc2)C1=O (stereo not given)	none
CCOC(=O)Cc1csc(NC(=O)CCCc2ccccc2)n1	T cell HTS 0.0
Oc1ccc(Nc2nc(-c3ccc(O)cc3)cs2)cc1	NR3A LBD binder 12
COc1ccc(NC(=O)Nc2cccc3c2O[C@H](CN(C)C(=O)Nc2ccc4c(c2)OCO4)[C@@H](C)CN([C@H](C)CO)C3=O)cc1	none
CCCc1cc(-c2n[nH]c(=S)n2-c2cccc(C)c2)cs1	NR3A LBD binder 14
COc1cc(NC(=O)c2cc3cccc(OC)c3o2)cc(C(=O)Nc2cccc(C(F)(F)F)c2)c1	NR3A LBD binder 12
Cc1cc(C)cc(C(=O)NC(CC(N)=O)c2ccc(NC3CCCC3)c([N+](=O)[O-])c2)c1 (stereo not given)	none
O=C(COc1ccc(-c2ccccc2)cc1)N1CCN(C(=O)c2cccnc2)CC1	NR3A LBD binder 12
O=C(CCN1C(=O)S/C(=C\C=C\c2ccccc2)C1=O)Nc1ccc(O)cc1	NR3A LBD binder 13.4
COc1cc(Cl)c(C)cc1NC(=O)COC(=O)c1ccc(CN2CCCC2=O)cc1	none
COc1ccc2cc(C(=O)NCCO)sc(=O)c2c1OC	none
Cc1ccc(C(=O)Cn2c(C)cc(C)c(C#N)c2=O)cc1	NR3A LBD binder 13
O=C(NCc1n[nH]c(=S)n1-c1cccc(C(F)(F)F)c1)c1ccco1	none
O=C(Nc1ccc(OC(F)(F)F)cc1)Oc1ccccc1N1CCCCC1	NR3A LBD binder 13.1 (no result: Rtt109 HAT inh)
O=C(Nc1nc2ccc(Cl)cc2s1)c1ccc(N2CCCCC2)c([N+](=O)[O-])c1	NR3A LBD binder 15.0
CC1(C)Cc2c(sc(NC(=O)c3ccccc3)c2C(=O)O)CO1	NR3A LBD binder 10.1
CC(=O)Nc1ccc(/C=N/OCC(=O)Nc2ccc(C)cc2)cc1	none
Nc1c(C(=O)N/N=C/c2ccc(Cl)cc2)cnn1-c1ccccc1	none
COc1cc(C(=O)Nc2ccc(NC(=O)c3cccc(Cl)c3)nc2)cc(OC)c1OC	NR3A LBD binder 27.4 (no result: T cell HTS)
CC(CC(=O)Nc1ccccc1)NCCCN1CCCC1=O (stereo not given)	none
COc1cc2nc(Nc3ccc(F)cc3)nc(N)c2cc1OC	none
CS(=O)(=O)c1ccc(C(=O)OCC(=O)NC(=O)C2CCCCC2)cc1[N+](=O)[O-]	NR3A LBD binder 18.9
CCN1C(=O)C(CC(=O)Nc2ccc(OC)cc2)N(Cc2ccc3c(c2)OCO3)C1=S (stereo not given)	NR3A LBD binder 21.8
CCC(=O)Nc1nnc(SCC(=O)Nc2ccc3c(c2)OCO3)s1	NR3A LBD binder 28
O=C1C=C(c2ccc3[nH]ccc3c2)C[C@@H](c2ccc(F)cc2)C1	NR3A LBD binder 21.3
Cn1c(CCC(=O)O)nc2cc(S(=O)(=O)N3CCCCC3)ccc21	none
